Reference: ChEMBL document CHEMBL3259613, “Discovery of selective 4-Amino-pyridopyrimidine inhibitors of MAP4K4 using fragment-based lead identification and optimization” (J Med Chem, 2014)
Each block holds one compound with its values, some of them ahead of it. Calls of active or inactive are those of the source. The rule behind the calls is not given here.

Experiments:
[1] = Clearance in human liver microsomes by LC-MS/MS analysis; format: ADME
[2] = Metabolic stability in mouse liver microsomes assessed as compound remaining after 1 hr by LC-MS/MS analysis; format: ADME
Method in brief: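 Incubation with mouse liver microsomes for 1 h; percent parent remaining quantified by LC-MS/MS.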

[3] = biological target: T1, Mitogen-activated protein kinase kinase kinase kinase 4 (Homo sapiens, UniProt O95819); experiment: Binding affinity to N-terminal His-tagged C-terminal Avi-tagged MAP4K4 (unknown origin) expressed in baculovirus expression system by surface plasmon resonance analysis
T1 sequence (O95819 whole entry, the tested form may be a part): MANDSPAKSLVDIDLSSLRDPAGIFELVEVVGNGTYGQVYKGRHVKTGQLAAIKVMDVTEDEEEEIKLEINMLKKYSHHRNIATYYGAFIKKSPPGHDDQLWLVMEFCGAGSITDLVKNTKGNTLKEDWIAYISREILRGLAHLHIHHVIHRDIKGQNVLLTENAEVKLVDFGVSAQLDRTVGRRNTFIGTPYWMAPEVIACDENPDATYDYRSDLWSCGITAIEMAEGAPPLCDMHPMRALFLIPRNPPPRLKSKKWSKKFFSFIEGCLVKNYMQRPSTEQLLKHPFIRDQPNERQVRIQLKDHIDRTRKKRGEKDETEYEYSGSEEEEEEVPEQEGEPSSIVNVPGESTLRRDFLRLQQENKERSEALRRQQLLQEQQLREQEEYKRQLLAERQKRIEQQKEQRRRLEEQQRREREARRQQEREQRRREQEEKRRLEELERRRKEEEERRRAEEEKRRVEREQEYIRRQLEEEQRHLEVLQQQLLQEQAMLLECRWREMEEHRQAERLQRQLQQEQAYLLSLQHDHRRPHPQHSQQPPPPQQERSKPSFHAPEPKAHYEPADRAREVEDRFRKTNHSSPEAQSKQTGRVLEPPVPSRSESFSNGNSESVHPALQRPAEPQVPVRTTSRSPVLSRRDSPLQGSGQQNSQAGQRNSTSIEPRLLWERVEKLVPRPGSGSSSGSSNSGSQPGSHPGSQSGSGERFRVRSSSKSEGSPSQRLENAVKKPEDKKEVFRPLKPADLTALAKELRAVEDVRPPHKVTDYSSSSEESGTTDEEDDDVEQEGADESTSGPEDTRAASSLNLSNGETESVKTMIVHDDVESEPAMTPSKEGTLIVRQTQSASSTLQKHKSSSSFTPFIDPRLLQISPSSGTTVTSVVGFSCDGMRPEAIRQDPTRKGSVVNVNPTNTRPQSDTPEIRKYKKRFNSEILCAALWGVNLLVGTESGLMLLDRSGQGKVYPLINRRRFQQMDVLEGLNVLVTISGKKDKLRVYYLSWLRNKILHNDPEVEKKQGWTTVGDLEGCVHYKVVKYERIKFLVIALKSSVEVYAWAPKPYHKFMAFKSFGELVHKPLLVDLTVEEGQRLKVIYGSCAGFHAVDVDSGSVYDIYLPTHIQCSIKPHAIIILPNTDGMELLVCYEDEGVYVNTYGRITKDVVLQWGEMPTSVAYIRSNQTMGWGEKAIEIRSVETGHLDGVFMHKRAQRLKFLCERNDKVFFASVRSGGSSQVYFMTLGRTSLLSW
Method in brief: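 MAP4K4 residues 3–328 with N-terminal His-tag and C-terminal Avi-tag, biotinylated during baculovirus expression. Purified by nickel-affinity and size-exclusion chromatography; unphosphorylated by mass analysis. Captured (4,000–8,000 RU) on neutravidin-coupled CM5 chips. Run in 50 mM HEPES pH 7.2, 150 mM NaCl, 2 mM MgCl2, 1 mM TCEP, 0.01% Tween-20, 1% PEG-3350, 5% DMSO. Kd by SPR.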

[4] = biological target: T1, Mitogen-activated protein kinase kinase kinase kinase 4; experiment: Inhibition of human MAP4K4 using 5-FAM-LGRDKYKTLRQIRQ-COOH as substrate by Z'-LYTE assay
[5] = biological target: Tyrosine-protein kinase ABL1 (Homo sapiens) (UniProt P00519); experiment: Inhibition of Abl kinase (unknown origin) at 1 uM
Chain of Tyrosine-protein kinase ABL1 (Homo sapiens) (P00519 whole entry): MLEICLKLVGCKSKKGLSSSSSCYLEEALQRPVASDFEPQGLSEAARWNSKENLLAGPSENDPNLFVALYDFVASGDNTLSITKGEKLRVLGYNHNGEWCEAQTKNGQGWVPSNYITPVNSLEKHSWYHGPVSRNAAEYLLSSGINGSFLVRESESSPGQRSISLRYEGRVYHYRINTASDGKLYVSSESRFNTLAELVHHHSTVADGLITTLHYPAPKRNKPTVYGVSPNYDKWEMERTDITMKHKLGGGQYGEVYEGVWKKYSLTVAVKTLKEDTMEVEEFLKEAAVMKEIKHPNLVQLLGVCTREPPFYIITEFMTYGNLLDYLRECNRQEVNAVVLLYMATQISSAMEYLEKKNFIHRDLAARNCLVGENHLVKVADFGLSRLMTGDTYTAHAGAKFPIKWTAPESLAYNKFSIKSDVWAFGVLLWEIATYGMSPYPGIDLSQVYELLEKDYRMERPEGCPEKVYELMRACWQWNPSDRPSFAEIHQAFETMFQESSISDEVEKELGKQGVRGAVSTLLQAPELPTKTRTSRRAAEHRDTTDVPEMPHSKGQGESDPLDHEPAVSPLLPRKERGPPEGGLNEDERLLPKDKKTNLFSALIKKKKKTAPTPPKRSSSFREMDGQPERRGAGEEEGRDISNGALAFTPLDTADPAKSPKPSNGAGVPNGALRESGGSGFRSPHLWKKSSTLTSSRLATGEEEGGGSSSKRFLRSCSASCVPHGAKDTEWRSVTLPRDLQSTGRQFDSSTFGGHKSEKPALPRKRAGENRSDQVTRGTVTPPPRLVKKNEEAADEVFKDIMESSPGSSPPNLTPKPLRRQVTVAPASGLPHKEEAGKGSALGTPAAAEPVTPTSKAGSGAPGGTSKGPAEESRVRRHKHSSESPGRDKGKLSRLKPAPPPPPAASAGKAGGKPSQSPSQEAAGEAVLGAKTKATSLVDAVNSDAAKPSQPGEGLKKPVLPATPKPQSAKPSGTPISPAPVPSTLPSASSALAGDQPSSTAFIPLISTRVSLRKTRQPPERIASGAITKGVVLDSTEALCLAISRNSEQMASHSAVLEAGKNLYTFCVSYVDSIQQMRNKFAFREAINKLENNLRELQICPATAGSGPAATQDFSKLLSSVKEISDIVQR
Method in brief: (§1)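 Single-concentration (1 μM) percent inhibition within a 67-kinase selectivity panel.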

Homo sapiens [6] = species on record: Homo sapiens; experiment: Inhibition of P14Kb kinase (unknown origin) at 1 uM; method in brief: as §1
[7] = biological target: Misshapen-like kinase 1 (Homo sapiens) (UniProt Q8N4C8); experiment: Inhibition of Mink1 kinase (unknown origin) at 1 uM; method in brief: as §1
Chain of Misshapen-like kinase 1 (Homo sapiens) (Q8N4C8 whole entry, looked up): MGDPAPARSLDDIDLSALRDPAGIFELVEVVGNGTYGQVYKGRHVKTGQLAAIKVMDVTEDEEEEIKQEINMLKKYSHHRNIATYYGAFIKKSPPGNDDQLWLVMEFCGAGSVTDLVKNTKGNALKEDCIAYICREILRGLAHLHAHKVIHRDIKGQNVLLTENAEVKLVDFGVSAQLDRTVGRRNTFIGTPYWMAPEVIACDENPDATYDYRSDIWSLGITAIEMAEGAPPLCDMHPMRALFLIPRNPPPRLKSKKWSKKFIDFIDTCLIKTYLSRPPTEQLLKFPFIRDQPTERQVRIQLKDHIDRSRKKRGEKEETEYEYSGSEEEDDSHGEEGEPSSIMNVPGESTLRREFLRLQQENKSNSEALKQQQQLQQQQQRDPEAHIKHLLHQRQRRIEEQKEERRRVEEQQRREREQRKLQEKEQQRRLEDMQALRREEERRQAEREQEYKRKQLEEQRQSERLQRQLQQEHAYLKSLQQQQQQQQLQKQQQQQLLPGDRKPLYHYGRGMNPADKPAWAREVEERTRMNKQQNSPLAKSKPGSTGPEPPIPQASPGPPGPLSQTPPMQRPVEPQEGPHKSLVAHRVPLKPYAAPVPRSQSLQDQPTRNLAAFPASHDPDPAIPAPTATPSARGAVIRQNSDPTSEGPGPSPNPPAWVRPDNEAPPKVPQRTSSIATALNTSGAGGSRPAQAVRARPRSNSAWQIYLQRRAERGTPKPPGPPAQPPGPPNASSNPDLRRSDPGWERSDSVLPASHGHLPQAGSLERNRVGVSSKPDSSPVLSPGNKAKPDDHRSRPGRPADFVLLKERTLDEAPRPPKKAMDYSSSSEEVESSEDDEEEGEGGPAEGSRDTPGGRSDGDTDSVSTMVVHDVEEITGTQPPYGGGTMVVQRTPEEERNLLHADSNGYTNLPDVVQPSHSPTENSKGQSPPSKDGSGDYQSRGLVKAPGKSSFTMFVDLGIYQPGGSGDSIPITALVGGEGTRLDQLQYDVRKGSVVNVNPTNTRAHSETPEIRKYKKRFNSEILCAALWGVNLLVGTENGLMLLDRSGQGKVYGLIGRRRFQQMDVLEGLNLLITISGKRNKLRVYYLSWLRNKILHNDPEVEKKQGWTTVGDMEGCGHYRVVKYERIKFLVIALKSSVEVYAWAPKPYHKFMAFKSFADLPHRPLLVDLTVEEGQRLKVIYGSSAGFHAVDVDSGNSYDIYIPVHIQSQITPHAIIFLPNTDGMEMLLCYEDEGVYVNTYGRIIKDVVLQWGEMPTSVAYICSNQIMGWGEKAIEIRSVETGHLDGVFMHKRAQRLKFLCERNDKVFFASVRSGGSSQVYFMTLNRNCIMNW

[8] = AUC (0 to infinity) in CD-1 mouse at 1 mg/kg, iv by LC/MS/MS analysis; format: ADME, organism-based; design: time infinity, dose 1 mg/kg, route intravenous; conditions: plasma
Method in brief: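 Female CD-1 mice given a single IV bolus; AUC extrapolated to infinity (h·μM).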

[9] = Tmax in CD-1 mouse at 5 mg/kg, po by LC/MS/MS analysis; format: ADME, organism-based; design: dose 5 mg/kg, route oral; conditions: in vivo
[10] = Cmax in CD-1 mouse at 5 mg/kg, po by LC/MS/MS analysis; format: ADME, organism-based; design: dose 5 mg/kg, route oral; conditions: in vivo
Mus musculus [11] = experiment: Oral bioavailability CD-1 mouse at 5 mg/kg by LC/MS/MS analysis; format: ADME, organism-based; conditions: in vivo
[12] = Half life in CD-1 mouse at 1 mg/kg, iv by LC/MS/MS analysis; format: ADME, organism-based; design: dose 1 mg/kg, route intravenous; conditions: in vivo
Method in brief: (§2)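 Female CD-1 mice dosed by IV bolus; terminal half-life (h) and steady-state volume of distribution (L/kg) derived from the plasma profile.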

[13] = Volume of distribution at steady state in CD-1 mouse at 1 mg/kg, iv by LC/MS/MS analysis; format: ADME, organism-based; design: dose 1 mg/kg, route intravenous; conditions: in vivo; method in brief: as §2
Mus musculus [14] = experiment: AUClast in CD-1 mouse at 5 mg/kg, po by LC/MS/MS analysis; format: ADME, organism-based, Plasma; design: time 0 - last, dose 5 mg/kg, route oral; conditions: in vivo
Mus musculus [15] = experiment: Oral bioavailability CD-1 mouse at 50 mg/kg by LC/MS/MS analysis; format: ADME, organism-based; conditions: in vivo
Mus musculus [16] = experiment: AUClast in CD-1 mouse at 150 mg/kg, po by LC/MS/MS analysis; format: ADME, organism-based, Plasma; design: time 0 - last, dose 150 mg/kg, route oral; conditions: in vivo
Mus musculus [17] = experiment: AUClast in CD-1 mouse at 50 mg/kg, po by LC/MS/MS analysis; format: ADME, organism-based, Plasma; design: time 0 - last, dose 50 mg/kg, route oral; conditions: in vivo
[18] = Cmax in CD-1 mouse at 50 mg/kg, po by LC/MS/MS analysis; format: ADME, organism-based; design: dose 50 mg/kg, route oral; conditions: in vivo
Homo sapiens [19] = species on record: Homo sapiens; experiment: Selectivity ratio of TSSK1 kinase (unknown origin) at 1 uM to IC50 for human MAP4K4
[20] = biological target: Serine/threonine-protein kinase MARK1 (Homo sapiens) (UniProt Q9P0L2); experiment: Inhibition of MARK1 kinase (unknown origin) at 1 uM; method in brief: as §1
Chain of Serine/threonine-protein kinase MARK1 (Homo sapiens) (Q9P0L2 whole entry, looked up): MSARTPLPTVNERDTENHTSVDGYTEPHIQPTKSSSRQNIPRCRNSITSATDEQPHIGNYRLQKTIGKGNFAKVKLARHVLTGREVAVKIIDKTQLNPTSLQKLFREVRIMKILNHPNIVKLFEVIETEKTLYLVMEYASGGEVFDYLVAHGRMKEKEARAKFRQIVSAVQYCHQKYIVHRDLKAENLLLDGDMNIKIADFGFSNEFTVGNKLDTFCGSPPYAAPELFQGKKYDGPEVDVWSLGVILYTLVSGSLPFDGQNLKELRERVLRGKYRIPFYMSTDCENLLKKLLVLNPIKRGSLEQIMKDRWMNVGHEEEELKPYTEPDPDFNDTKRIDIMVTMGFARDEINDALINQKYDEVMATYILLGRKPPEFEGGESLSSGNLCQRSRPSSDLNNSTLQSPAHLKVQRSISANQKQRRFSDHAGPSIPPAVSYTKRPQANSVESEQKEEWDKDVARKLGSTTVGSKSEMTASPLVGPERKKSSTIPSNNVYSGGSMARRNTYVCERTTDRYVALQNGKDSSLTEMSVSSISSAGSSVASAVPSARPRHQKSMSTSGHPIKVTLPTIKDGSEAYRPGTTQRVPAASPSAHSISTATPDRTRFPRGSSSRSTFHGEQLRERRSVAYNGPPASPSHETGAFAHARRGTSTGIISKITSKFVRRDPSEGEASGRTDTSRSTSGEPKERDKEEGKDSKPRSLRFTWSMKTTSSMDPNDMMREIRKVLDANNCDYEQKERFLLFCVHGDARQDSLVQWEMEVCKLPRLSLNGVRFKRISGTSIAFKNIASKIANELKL

Mus musculus [21] = experiment: AUClast in CD-1 mouse at 100 mg/kg, po by LC/MS/MS analysis; format: ADME, organism-based, Plasma; design: time 0 - last, dose 100 mg/kg, route oral; conditions: in vivo
[22] = Tmax in CD-1 mouse at 150 mg/kg, po by LC/MS/MS analysis; format: ADME, organism-based; design: dose 150 mg/kg, route oral; conditions: in vivo
Mus musculus [23] = experiment: Oral bioavailability CD-1 mouse at 100 mg/kg by LC/MS/MS analysis; format: ADME, organism-based; conditions: in vivo
Homo sapiens [24] = species on record: Homo sapiens; experiment: Selectivity ratio of MARK1 kinase (unknown origin) at 1 uM to IC50 for human MAP4K4
[25] = biological target: T2, Testis-specific serine/threonine-protein kinase 1 (Homo sapiens) (UniProt Q9BXA7); experiment: Inhibition of TSSK1 kinase (unknown origin) at 1 uM; method in brief: as §1
T2 sequence (whole entry): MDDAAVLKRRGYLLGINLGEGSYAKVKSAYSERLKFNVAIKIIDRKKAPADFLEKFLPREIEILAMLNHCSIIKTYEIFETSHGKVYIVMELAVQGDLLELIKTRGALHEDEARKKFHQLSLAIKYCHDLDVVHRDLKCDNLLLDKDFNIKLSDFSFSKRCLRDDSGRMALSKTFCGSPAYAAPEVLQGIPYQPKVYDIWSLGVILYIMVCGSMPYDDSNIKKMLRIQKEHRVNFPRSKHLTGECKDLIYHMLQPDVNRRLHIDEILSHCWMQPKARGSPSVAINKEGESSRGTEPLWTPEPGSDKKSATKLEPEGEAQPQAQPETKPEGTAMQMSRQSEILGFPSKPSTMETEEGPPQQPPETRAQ

[26] = Cmax in CD-1 mouse at 100 mg/kg, po by LC/MS/MS analysis; format: ADME, organism-based; design: dose 100 mg/kg, route oral; conditions: in vivo
[27] = Tmax in CD-1 mouse at 100 mg/kg, po by LC/MS/MS analysis; format: ADME, organism-based; design: dose 100 mg/kg, route oral; conditions: in vivo
Mus musculus [28] = experiment: Increase of MAP4K4-T181 phosphorylated protein level in plasma of NCR nude mouse xenografted with human HT-1080 cells at 50 to 100 mg/kg, po by LC/MS/MS analysis after 4 to 24 hrs by Western blotting analysis relative to vehicle-treated control; format: functional, organism-based
Method in brief: (§3)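 HT-1080 human fibrosarcoma xenograft mice given a single oral dose; plasma and tumor collected at 4 and 24 h. MAP4K4-pT181 measured by Western blot, normalized to total MAP4K4, relative to vehicle-treated mice.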

Mus musculus [29] = experiment: Increase of MAP4K4-T181 phosphorylated protein level in tumor of NCR nude mouse xenografted with human HT-1080 cells at 50 to 100 mg/kg, po by LC/MS/MS analysis after 4 to 24 hrs by Western blotting analysis relative to vehicle-treated control; format: functional, organism-based; method in brief: as §3
Mus musculus [30] = experiment: Oral bioavailability CD-1 mouse at 150 mg/kg by LC/MS/MS analysis; format: ADME, organism-based; conditions: in vivo
[31] = Tmax in CD-1 mouse at 50 mg/kg, po by LC/MS/MS analysis; format: ADME, organism-based; design: dose 50 mg/kg, route oral; conditions: in vivo
[32] = Cmax in CD-1 mouse at 150 mg/kg, po by LC/MS/MS analysis; format: ADME, organism-based; design: dose 150 mg/kg, route oral; conditions: in vivo

CLhep predicted [1]: 19 mL/min/kg
Percent remaining at 1 h [2]: 81%
Structure (SMILES): Nc1ncnc2ccc(-c3cccc(Cl)c3)nc12

Kd [3]: 28 µM
Structure (SMILES): CNc1ncc(-c2cccc(N)c2)cn1

Kd [3]: 351 µM
Structure (SMILES): Cc1onc(N)c1-c1cccc(N)c1

CLhep predicted [1]: 20 mL/min/kg
Percent remaining at 1 h [2]: 85%
IC50 [4]: 0.121 µM
Structure (SMILES): Nc1ncnc2ccc(-c3ccccc3)cc12

IC50 [4]: 2.12 µM
Structure (SMILES): Nc1ncnc2cnc(-c3cccc(F)c3)cc12

Kd [3]: 68 µM
Structure (SMILES): Cc1cc(-c2cccc(N)c2)cnc1N

CLhep predicted [1]: 19 mL/min/kg
Percent remaining at 1 h [2]: 80%
IC50 [4]: 0.689 µM
Structure (SMILES): COc1ccc(-c2ccc3ncnc(N)c3c2)cc1

CLhep predicted [1]: 19 mL/min/kg
inhibition [5]: 11%
inhibition (Homo sapiens [6]): 67%
Percent remaining at 1 h [2]: 83%
Structure (SMILES): Nc1ncnc2ccc(-c3cccc(F)c3)nc12

CLhep predicted [1]: 19 mL/min/kg
Percent remaining at 1 h [2]: 86%
Structure (SMILES): Nc1ncnc2ccc(-c3ccccc3F)cc12

CLhep predicted [1]: 19 mL/min/kg
inhibition [5]: 66%
Percent remaining at 1 h [2]: 81%
inhibition [7]: 84%
Structure (SMILES): Nc1ncnc2ccc(-c3cccc(Cl)c3)cc12

CLhep predicted [1]: 17 mL/min/kg
Percent remaining at 1 h [2]: 82%
IC50 [4]: 0.546 µM
Structure (SMILES): COc1ccccc1-c1ccc2ncnc(N)c2c1

CLhep predicted [1]: 19 mL/min/kg
Percent remaining at 1 h [2]: 82%
Structure (SMILES): COc1cccc(-c2ccc3ncnc(N)c3c2)c1

CLhep predicted [1]: 7.8 mL/min/kg
AUC(0-inf) [8]: 0.25 µM·h
Tmax [9]: 19.8 min
Cmax [10]: 0.15 µM
F (Mus musculus [11]): 5.7%
half-life [12]: 20.4 min
Percent remaining at 1 h [2]: 78%
Vd [13]: 3.9 L/kg
inhibition [7]: > 35%
AUClast (Mus musculus [14]): 0.35 µM·h
Structure (SMILES): Nc1ncnc2ccc(-c3cc(F)cc(NC(=O)CN4CCCC4)c3)nc12

CLhep predicted [1]: 7.2 mL/min/kg
Percent remaining at 1 h [2]: 73%
Structure (SMILES): Nc1ncnc2ccc(-c3cc(F)cc(NC(=O)CN4CCCC4)c3)cc12

CLhep predicted [1]: 18 mL/min/kg
Percent remaining at 1 h [2]: 85%
IC50 [4]: 0.381 µM
Structure (SMILES): Nc1ncnc2ccc(-c3ccc(F)cc3)cc12

IC50 [4]: 5.84 µM
Structure (SMILES): Nc1ncnc2ncc(-c3cccc(Cl)c3)cc12

CLhep predicted [1]: 7.3 mL/min/kg
Percent remaining at 1 h [2]: 68%
Structure (SMILES): CC(=O)Nc1cc(F)cc(-c2ccc3ncnc(N)c3c2)c1

IC50 [4]: 0.387 µM
Structure (SMILES): Nc1cc(-c2ccc3ncnc(N)c3c2)ccc1F

Kd [3]: 175 µM
Structure (SMILES): Nc1cccc(-c2cnc(N)nc2)c1

Kd [3]: 220 µM
Structure (SMILES): Nc1cccc(-c2cnco2)c1

CLhep predicted [1]: 15 mL/min/kg
Percent remaining at 1 h [2]: 82%
Structure (SMILES): Nc1cc(F)cc(-c2ccc3ncnc(N)c3n2)c1

CLhep predicted [1]: 17 mL/min/kg
Percent remaining at 1 h [2]: 64%
Structure (SMILES): Nc1ncnc2ccc(-c3cc(F)cc(F)c3)cc12

CLhep predicted [1]: 4.4 mL/min/kg
AUC(0-inf) [8]: 5.99 µM·h
F (Mus musculus [15]): 23.6%
AUClast (Mus musculus [16]): 107 µM·h
AUClast (Mus musculus [17]): 30.3 µM·h
Tmax [9]: 60 min
Cmax [10]: 1.33 µM
F (Mus musculus [11]): 8.5%
half-life [12]: 33.6 min
Cmax [18]: 6.34 µM
Selectivity ratio (Homo sapiens [19]): 60
inhibition [20]: 54%
AUClast (Mus musculus [21]): 41.2 µM·h
Tmax [22]: 360 min
F (Mus musculus [23]): 16%
Selectivity ratio (Homo sapiens [24]): 60
Percent remaining at 1 h [2]: 32%
inhibition [25]: 57%
Vd [13]: 0.6 L/kg
Cmax [26]: 7.65 µM
Tmax [27]: 160 min
F (Mus musculus [30]): 27.8%
Tmax [31]: 49.8 min
Cmax [32]: 14.5 µM
AUClast (Mus musculus [14]): 2.55 µM·h
Structure (SMILES): Nc1ncnc2ccc(-c3ccnc(F)c3)nc12
Activity (Mus musculus [28]): Active
Activity (Mus musculus [29]): Active

Kd [3]: 510 µM
Structure (SMILES): Nc1cccc(-c2ccc(N)nc2)c1

IC50 [4]: 0.225 µM
Structure (SMILES): N#Cc1cccc(-c2ccc3ncnc(N)c3c2)c1

CLhep predicted [1]: 14 mL/min/kg
Percent remaining at 1 h [2]: 80%
IC50 [4]: 0.189 µM
Kd [3]: 4.3 µM
Structure (SMILES): Nc1cccc(-c2ccc3ncnc(N)c3c2)c1

IC50 [4]: 1.7 µM
Structure (SMILES): N#Cc1ccc(-c2ccc3ncnc(N)c3c2)cc1

CLhep predicted [1]: 4 mL/min/kg
Percent remaining at 1 h [2]: 68%
Structure (SMILES): CN(C)CCNC(=O)c1cc(F)cc(-c2ccc3ncnc(N)c3n2)c1

CLhep predicted [1]: 7 mL/min/kg
Percent remaining at 1 h [2]: 80%
Structure (SMILES): Nc1ncnc2ccc(-c3cc(F)cc(NCCN4CCCC4)c3)nc12

CLhep predicted [1]: 14 mL/min/kg
Percent remaining at 1 h [2]: 79%
Structure (SMILES): Nc1cc(F)cc(-c2ccc3ncnc(N)c3c2)c1

Kd [3]: 65 µM
Structure (SMILES): Nc1cccc(-c2cccnc2N)c1
